One series has as its system Mus musculus. The series is described as follows: Skin toxicity in ABCG2-expressing mouse RIF cells xenografted in irradiation exposed C3H mouse assessed as foot response after 24 to 96 hrs. The series is classed as organism-based. The following applies: in vivo.
A short description of series [1]: Drug uptake in ABCG2-expressing mouse RIF cells assessed as increase in mitochondrial localization at 3 uM for 24 hrs in presence of 10% FCS by fluorescence microscopy. The series is classed as ADME, cell-based. The following applies: 2 µM, in the assay text read “2 uM” for “3 uM”. Summed up:
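RIF cells grown on poly-L-lysine-coated coverslips, co-incubated with PS and organelle trackers in 10% FCS medium for 3–4 h or 24 h, PBS-washed, imaged at 40× by inverted fluorescence microscopy. Trackers: MitoTracker Green 1 μM 1 h (mitochondria); LysoTracker Green 0.5 μM 0.5 h or 0.1 μm Fluospheres overnight (lysosomes); Bodipy C5 ceramide–albumin 5 μM (Golgi).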

Another series concerns RIF. The series is described as follows: Photosensitizing activity in ABCG2-expressing mouse RIF cells assessed as induction STAT3 covalent cross linking pretreated for 4 hrs followed by irradiation exposure to 665 nm light at 3 J/cm2 by Western blotting. The series is classed as functional, cell-based. Summed up:
(§1)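 Cells incubated 4 h with PS at indicated concentrations in 10% FCS medium, exposed to 665 nm light at 3 J/cm², extracted immediately. STAT-3 cross-linked product detected by Western blot, relative level by densitometry.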
In general terms: A western blot detects proteins with antibodies after separation by electrophoresis.

Series [2] has as its system Colon 26. The series is described as follows: Photocytotoxicity against ABCG2-deficient mouse Colon 26 cells xenografted in BALB/c mouse assessed as tumor control at 0.47 umol/kg, iv followed by exposure to irradiation at 48 J/cm2 relative to control. The series is classed as functional. Summed up: (§2)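 Mice bearing shoulder tumours (C3H/RIF, BALB/c/Colon26) injected intravenously at 0.47 μmol/kg. Tumours irradiated with 665 nm laser 24 h later at 135 J/cm², 75 mW/cm² or 48 J/cm², 7 mW/cm². Tumour volume by calipers, V=(L×W²)×0.5. Groups of 5–10 mice; curves compared by Cox–Mantel test.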

Series [3] can be described thus: Partition coefficient, log P of the compound. The series is classed as physicochemical. The following applies: octanol/water.
Series [4] in a line: Photocytotoxicity against ABCG2-expressing mouse RIF cells xenografted in C3H mouse assessed as tumor control at 0.47 umol/kg, iv followed by exposure to irradiation at 135 J/cm2 relative to control. The series is classed as functional. Summed up: as §2
In series [5] the test system is Colon 26. The series is described as follows: Photosensitizing activity in ABCG2-deficient mouse Colon 26 cells assessed as induction STAT3 covalent cross linking pretreated for 4 hrs followed by irradiation exposure to 665 nm light at 3 J/cm2 by Western blotting. The series is classed as functional, cell-based. Summed up: as §1
Series [6] can be described thus: Photocytotoxicity against ABCG2-expressing mouse RIF cells xenografted in C3H mouse assessed as tumor control at 0.47 umol/kg, iv followed by exposure to irradiation at 48 J/cm2 relative to control. The series is classed as functional. In outline: as §2

Structures are written as SMILES.

For the molecule `CCCCCCOC(C)c1c(C)c2cc3nc(c4c5[nH]c(cc6nc(cc1[nH]2)C(C)=C6CC)c(C)c5C(=O)C4)[C@@H](CCC(=O)O)[C@@H]3C` (stereo partly drawn) [HPPH], the Activity entry is “Toxic” in the series with Mus musculus; “Dose-dependent effect” in the series with RIF; 30% in the series with Colon 26 [2]; 50% in series [4]; “Dose-dependent effect” in the series with Colon 26 [5]; 40% in series [6]. Also, the Drug uptake entry in series [1] is “Active”. For the same molecule, in series [3], the logP stood at 6.

A word on the logP: it is the decadic logarithm of the partition coefficient of the neutral form, usually between octanol and water.

The values above are taken from ChEMBL document CHEMBL1137774, “Conjugation of 2-(1'-hexyloxyethyl)-2-devinylpyropheophorbide-a (HPPH) to carbohydrates changes its subcellular distribution and enhances photodynamic activity in vivo” (J Med Chem, 2009).
